Laboratory results reported in ChEMBL document CHEMBL1127046, “Antitumor agents. 3. Synthesis and biological activity of 4 beta-alkyl derivatives containing hydroxy, amino, and amido groups of 4'-O-demethyl-4-desoxypodophyllotoxin as antitumor agents” (J Med Chem, 1993).
Values after ≈ are worked out from the molar mass of the structure shown.

Columns and labels:
L1210 [1] = test: Increase in life span at the dose of 2.5 (mg/kg/day); assay type: functional, Mus musculus
P388 [2] = test: Cytotoxicity against P388 leukemia; assay type: functional, cell-based; conditions: Mus musculus
Tubulin = Tubulin (Bos taurus, UniProt Q6B856+Q862L2+Q862F3); test: Drug concentration needed to produce a 50% reduction of bovine brain tubulin polymerization relative to the control
[3] = Inhibition of DNA topoisomerase II from rat liver measured as 50% reduction in the amount of minicircle DNA relative to the control
L1210 [4] = test: Antitumor activity in vivo expressed as the percentage increase in life span at the dose of 40 (mg/kg/day); assay type: functional, Mus musculus
L1210 [5] = test: The number of mice survived for 30 days at the dose of 40 (mg/kg/day); assay type: functional, Mus musculus
L1210 [6] = test: Antitumor activity in vivo expressed as the percentage increase in life span at the dose of 20 (mg/kg/day); assay type: functional, Mus musculus
L1210 [7] = test: The number of mice survived for 30 days at the dose of 20 (mg/kg/day); assay type: functional, Mus musculus
[8] = system: Lewis lung carcinoma cell line; test: Mean body weight change at the dose of 21 (mg/kg/day); assay type: functional, Mus musculus
Outline: (§1)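 Male BDF1 mice (5 weeks) given 3.2 x 10^5 Lewis lung carcinoma cells iv on day 0, then dosed iv on days 1–5. Seven mice per group, 14 controls. Mean body weight change (g) taken from day 0 to day 6.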

P388 [9] = test: Increased life span at the P388 dose of 7 (mg/kg/day); assay type: functional, Mus musculus
Outline: (§2)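 P388 leukaemia, 1 × 10^6 cells given sc to male CDF1 mice (5 weeks old) on day 0. Drug was dosed iv on days 1–5 in saline with 3.5% DMSO and 6.5% Tween 80. Groups had 7 mice; controls had 10. ILS was calculated from mean survival time of treated versus control mice, excluding 30-day survivors.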

SBC-3 = test: Inhibition of growth of lung small cell carcinoma SBC-3 cell line; assay type: functional; conditions: Homo sapiens, read-out: ED50 (the source's name)
Outline: (§3)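 Human tumour cell lines plated and grown 24 h in a CO2 incubator, then exposed to compound for 96 or 4 h. Cells counted by hemocytometer. IC50 is the concentration giving 50% reduction in cell number versus untreated control.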

P388 [10] = test: Increased life span at the P388 dose of 2.3 (mg/kg/day); assay type: functional, Mus musculus; outline: as §2
ACHN = test: Inhibition of growth of renal cancer ACHN cell line; assay type: functional; conditions: Homo sapiens, read-out: ED50 (the source's name); outline: as §3
[11] = system: Lewis lung carcinoma cell line; test: Antitumor activity in vivo expressed as the percentage increase in life span at the dose of 2.32 (mg/kg/day); (p<0.005); assay type: functional, Mus musculus
[12] = Inhibition of growth of renal cancer G-402 cell line; assay type: functional; conditions: Homo sapiens, read-out: ED50 (the source's name); outline: as §3
[13] = system: Lewis lung carcinoma cell line; test: Percentage inhibition of tumor growth at the lewis lung dose of 12 (mg/kg/ day); (p<0.01); assay type: functional, Mus musculus
Outline: (§4)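 Lewis lung carcinoma fragments (2 mm3) implanted sc into male BDF1 mice (5 weeks) on day 0. Compound given iv on days 4–8, in saline or saline with 3.5% DMSO and 6.5% Tween 80. Seven mice per group, 10 controls. Percent inhibition from mean tumour weight versus control on day 17; p<0.05, 0.01 or 0.001 versus control.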

[14] = system: Lewis lung carcinoma cell line; test: Percentage inhibition of tumor growth at the lewis lung dose of 7 (mg/kg/day); (p<0.05); assay type: functional, Mus musculus; outline: as §4
[15] = system: Lewis lung carcinoma cell line; test: Antitumor activity in vivo expressed as the percentage increase in life span at the dose of 12 (mg/kg/day); (p<0.001); assay type: functional, Mus musculus
[16] = Inhibition of growth of hepatoma HLF cell line; assay type: functional; conditions: Homo sapiens, read-out: ED50 (the source's name)
Outline: (§5)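 Cells were seeded and cultured for 24 h, then exposed to drug for 96 or 4 h. Cells were counted by hemocytometer. IC50 is the concentration giving a 50% reduction in cell number relative to control.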

[17] = Inhibition of growth of lung small cell carcinoma RERF-LC-MA cell line; assay type: functional; conditions: Homo sapiens; read-out: ED50 (the source's name); outline: as §5
[18] = system: Lewis lung carcinoma cell line; test: Mean body weight change at the dose of 12 (mg/kg/day); assay type: functional, Mus musculus; outline: as §1
[19] = system: Lewis lung carcinoma cell line; test: Mean body weight change at the dose of 7 (mg/kg/day); assay type: functional, Mus musculus; outline: as §1
P388 [20] = test: Increased life span at the P388 dose of 4 (mg/kg/day); assay type: functional, Mus musculus; outline: as §2
[21] = Inhibition of growth of lung non-small cell carcinoma PC-7 cell line; assay type: functional; conditions: Homo sapiens, read-out: ED50 (the source's name); outline: as §5
[22] = system: Lewis lung carcinoma cell line; test: Mean body weight change at the dose of 4 (mg/kg/day); assay type: functional, Mus musculus; outline: as §1
A549 = test: Inhibition of growth of lung non-small cell carcinoma A-549 cell line; assay type: functional; conditions: Homo sapiens, read-out: ED50 (the source's name); outline: as §5
[23] = system: Lewis lung carcinoma cell line; test: Mean body weight change at the dose of 2.3 (mg/kg/day); assay type: functional, Mus musculus; outline: as §1
[24] = system: Lewis lung carcinoma cell line; test: Antitumor activity in vivo expressed as the percentage increase in life span at the dose of 21 (mg/kg/day); (p<0.005); assay type: functional, Mus musculus
L1210 [25] = test: The number of mice survived for 30 days; assay type: functional, Mus musculus
[26] = system: Lewis lung carcinoma cell line; test: Antitumor activity in vivo expressed as the percentage increase in life span at the dose of 4 (mg/kg/day); (p<0.001); assay type: functional, Mus musculus
L1210 [27] = test: Antitumor activity in vivo expressed as the percentage increase in life span at the dose of 10 (mg/kg/day); assay type: functional, Mus musculus
Homo sapiens = species on record: Homo sapiens; test: Inhibition of growth of hepatoma HLE cell line; assay type: functional; conditions: read-out: ED50 (the source's name); outline: as §5
[28] = system: Lewis lung carcinoma cell line; test: Antitumor activity in vivo expressed as the percentage increase in life span at the dose of 7 (mg/kg/day); (p<0.001); assay type: functional, Mus musculus
[29] = Inhibition of growth of colon carcinoma COLO 2-1 cell line; assay type: functional; conditions: Homo sapiens, read-out: ED50 (the source's name); outline: as §5
COLO 320DM = test: Inhibition of growth of colon carcinoma COLO 320DM; assay type: functional; conditions: Homo sapiens, read-out: ED50 (the source's name); outline: as §5

COc1cc([C@@H]2c3cc4c(cc3[C@@H](CCN(C)C)C3COC(=O)[C@@H]32)OCO4)cc(OC)c1O.Cl (stereo partly drawn)
ILS max (L1210 [1]): 67% | IC50 (P388 [2]): 0.06 µM | IC50 (Tubulin): > 100 µM | IC50 [3]: 36.7 µM

COc1cc([C@@H]2c3cc4c(cc3[C@@H](CCN(C)N(C)C)C3COC(=O)[C@@H]32)OCO4)cc(OC)c1O.Cl (stereo partly drawn)
IC50 (P388 [2]): 0.02 µM | IC50 (Tubulin): > 100 µM | ILS max (L1210 [4]): 74% | Survivors (L1210 [5]): 6 | IC50 [3]: 58.3 µM

CCCCCCN(C)CC[C@@H]1c2cc3c(cc2[C@@H](c2cc(OC)c(O)c(OC)c2)[C@H]2C(=O)OCC12)OCO3.Cl (stereo partly drawn)
ILS max (L1210 [6]): 106% | IC50 (P388 [2]): 0.019 µM | IC50 (Tubulin): > 167 µM | IC50 [3]: 61.4 µM | Survivors (L1210 [7]): 6

COc1cc([C@@H]2c3cc4c(cc3[C@@H](O[C@@H]3O[C@@H]5CO[C@@H](C)O[C@H]5[C@H](O)[C@H]3O)[C@H]3COC(=O)[C@H]23)OCO4)cc(OC)c1O [ETOPOSIDE]
bwc [8]: -3.8 g | ILS max (P388 [9]): 226% | EC50 (SBC-3): 1.6 µg/mL (≈ 2.72 µM) | ILS max (P388 [10]): 151% | EC50 (ACHN): 13 µg/mL (≈ 22.1 µM) | ILS max [11]: 17% | EC50 [12]: 4.8 µg/mL (≈ 8.16 µM) | Inhibition [13]: 60% | IC50 (P388 [2]): 0.01 µM | Inhibition [14]: 39% | ILS max [15]: 81% | EC50 [16]: 19 µg/mL (≈ 32.3 µM) | EC50 [17]: > 59 µg/mL | bwc [18]: -2.6 g | bwc [19]: -0.8 g | ILS max (P388 [20]): 196% | IC50 [3]: 59.2 µM | EC50 [21]: 35 µg/mL (≈ 59.5 µM) | bwc [22]: -0.4 g | EC50 (A549): 2.9 µg/mL (≈ 4.93 µM) | bwc [23]: 0 g | ILS max [24]: 91% | Survivors (L1210 [25]): 3 | ILS max [26]: 24% | ILS max (L1210 [27]): 102% | EC50 (Homo sapiens): 1.5 µg/mL (≈ 2.55 µM) | ILS max [28]: 21% | EC50 [29]: 59 µg/mL (≈ 100 µM) | EC50 (COLO 320DM): 14 µg/mL (≈ 23.8 µM)
